Assay results collected from several papers.
Lines come from different studies, so protocols differ.
Target: 1-phosphatidylinositol 3-phosphate 5-kinase (PIKFYVE, Homo sapiens, UniProt Q9Y2I7)

Structure (SMILES) | effect on | method | tested at | remaining binding
CC(C)CC(=O)N1CCc2nc(-c3ccc(Br)cc3)nc(N(C)Cc3ccccc3)c2C1 | cell-free assay | competition with immobilised ligand | 0.1 µM | 91%
c1cnn2ncc(-c3ccnc(N4CCC45COC5)n3)c2c1 | binding |  | 1 µM | 92%
COc1ccc2c(c1)O[C@@H](c1ccc(OC)c(OC)c1)C[C@H]2NC(=O)C1(c2ccc3c(c2)OC(F)(F)O3)CC1 | cell-free assay | competition with immobilised ligand | 1 µM | 100%
N[C@@H]1CCN(c2nccc(-c3cnn4ncccc34)n2)C1 | binding |  | 1 µM | 78%
COc1cc(-c2cn(C3CCc4c(F)cccc4N(CC(F)(F)F)C3=O)nn2)ccc1-n1cnc(C)c1 (stereo not drawn) | cell-free assay | competition with immobilised ligand | 1 µM | 100%
O=C(c1ccc(Nc2ncc(Cl)c(-c3cc4ccccc4s3)n2)cc1)N1CCC(N2CCCC2)CC1 | binding | competition with immobilised ligand | 1 µM | 72%
CN(c1ccnc(CNc2nc(Nc3ccc4c(c3)CC(=O)N4)ncc2C(F)(F)F)n1)S(C)(=O)=O | cell-free assay | competition with immobilised ligand | 1 µM | 100%
CC1CCCN1c1nccc(-c2cnn3ncccc23)n1 (stereo not drawn) | binding |  | 1 µM | 100%
O=C(NCC1CCOCC1)c1n[nH]cc1NC(=O)c1c(F)cccc1F | binding | competition with immobilised ligand | 1 µM | 100%
COc1cccc(CNC(=O)c2nc3scc(COCc4ccc(C(=O)O)cc4)c3c(=O)[nH]2)c1 | cell-free assay | competition with immobilised ligand | 1 µM | 100%
COc1ncc2cc3ccccc3nc2c1C#N | cell-free assay | competition with immobilised ligand | 5 µM | 90%
CNC(=O)[C@@H]1CC[C@@H](n2c(-c3ccc4cnccc4c3)nc3ccc(C(=O)NCc4cccc(C(N)=O)c4)cc32)C1 | binding | competition with immobilised ligand | 1 µM | 14%
CN(C)c1nccc(-c2cnc3ncccn23)n1 | binding |  | 1 µM | 78%
FC(F)(F)c1ccc2c(c1)nc(-c1cccnc1)n2C1CC1 | cell-free assay | competition with immobilised ligand | 1 µM | 99%
C[C@H]1CCN(c2nccc(-c3cnn4ncccc34)n2)C1 | binding |  | 1 µM | 100%
O=C(c1ccc(Nc2ncc(Cl)c(-c3ccc(Cl)s3)n2)cc1)N1CCC(N2CCCC2)CC1 | binding | competition with immobilised ligand | 1 µM | 32%
CN(C)c1nccc(-c2cnn3ncccc23)n1 | binding |  | 1 µM | 100%
O=C(NCCCN1CCOCC1)c1ccc(Nc2nccc(-c3cc4ccccc4s3)n2)cc1 | binding | competition with immobilised ligand | 1 µM | 0.3%
